Test results published in ChEMBL document CHEMBL4316658, “Structure and Absolute Configuration of Abietane Diterpenoids from Salvia clinopodioides: Antioxidant, Antiprotozoal, and Antipropulsive Activities” (J Nat Prod, 2019).
Where a name gives a salt, the structure may show the parent alone.

Columns and labels:
Brain [1] = assay: Antioxidant activity in Wistar rat brain homogenate assessed as inhibition of […] lipid peroxidation by measuring reduction in TBARS level preincubated for 30 mins followed by […] and measured after 1 hr; type: functional, tissue-based
Outline: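 Adult male Wistar rat whole brain homogenized 1/10 (w/v) in PBS pH 7.4. Spun 10 min at 800 rcf; supernatant set to 2.666 mg protein/mL. Supernatant with EDTA and compound in DMSO preincubated 30 min at 37 °C. FeSO4 added (10 μM final), then 1 h at 37 °C. TBA/TCA reagent added, heated 80 °C 30 min, A540 read. Calibrated against TMP standard curve; IC50 by linear regression.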

[2] = Antioxidant activity assessed as DPPH radical scavenging activity measured after 30 mins; type: functional
Outline: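 Test compound solution (50 μL) mixed with 150 μL ethanolic DPPH, 100 μM final; 37 °C for 30 min; absorbance at 515 nm. Percent inhibition relative to a 100 μM DPPH ethanol blank.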

Entamoeba histolytica = assay: Antiparasitic activity against Entamoeba histolytica HM1-IMSS trophozoites assessed as inhibition of parasitic growth treated for 48 hrs followed by compound washout and measured after 48 hrs by MTT/PMS dye based colorimetric method; type: functional, organism-based; conditions: HM-1:IMSS
Outline: (§1)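 Axenic log-phase trophozoites in TYI-S-33 medium: E. histolytica HM1-IMSS with 10% heat-inactivated bovine serum (6 × 10^3 cells); G. lamblia IMSS:8909:1 with 10% calf serum and bovine bile (5 × 10^4 cells). Exposed 48 h at 37 °C to 2.5−200 μg/mL in DMSO, then subcultured drug-free 48 h. Counted by hemocytometer, confirmed by MTT/PMS formazan at 570 nm. Duplicates, ≥3 repeats; IC50 by probit regression.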

Giardia intestinalis = assay: Antiparasitic activity against Giardia intestinalis IMSS:0989:1 assessed as inhibition of parasitic growth treated for 48 hrs followed by compound washout and measured after 48 hrs by MTT/PMS dye based colorimetric method; type: functional, organism-based; conditions: Giardia duodenalis, IMSS:0989:1, 48 h; outline: as §1
Rattus norvegicus = assay: Antidiarrheal activity in po dosed Sprague-Dawley rat assessed as inhibition of charcoal-gum acacia-induced hyperperistalsis by measuring reduction in distance travelled by charcoal from pylorus to cecum pretreated for 20 mins followed by charcoal meal stimulation and measured after 30 mins; type: functional; conditions: read-out: ID50 (the source's name)
Brain [3] = assay: Potency index, ratio of BHT IC50 to test compound IC50 for antioxidant activity in Wistar rat brain homogenate assessed as inhibition of FeCl2-induced lipid peroxidation; type: functional, tissue-based
Brain [4] = assay: Potency index, ratio of quercetin IC50 to test compound IC50 for antioxidant activity in Wistar rat brain homogenate assessed as inhibition of FeCl2-induced lipid peroxidation; type: functional, tissue-based
[5] = Rattus norvegicus, Wistar, Brain, read-out: IC50

## COc1c(C(C)C)cc2c(c1OC(C)=O)[C@]13CCC[C@](C)([C@H](OC(C)=O)OC1=O)[C@@H]3CC2
Brain [1]
  IC50: Not Active
[2]
  IC50: Not Active

## COc1c(C(C)C)cc2c(c1O)[C@]13CCC[C@](C)([C@H](O)OC1=O)[C@@H]3CC2
Brain [1]
  IC50: Not Active
[2]
  IC50: Not Active
Entamoeba histolytica
  IC50: 43 µM
Giardia intestinalis
  IC50: 67.1 µM
Rattus norvegicus
  ED50: 2.2 µmol/kg

## O=c1c(O)c(-c2ccc(O)c(O)c2)oc2cc(O)cc(O)c12 [QUERCETIN]
[2]; read-out: IC50
  IC50: 10.9 µM
Rattus norvegicus
  ED50: 1.1 µmol/kg

## COc1c(C(C)C)cc2c(c1O)[C@]13CCC[C@](C)([C@H](OC(C)=O)OC1=O)[C@@H]3CC2
Brain [1]
  IC50: Not Active
[2]
  IC50: Not Active
Entamoeba histolytica
  IC50: 34.9 µM
Giardia intestinalis
  IC50: 46.4 µM

## Cc1cc(C(C)(C)C)c(O)c(C(C)(C)C)c1 [BUTYLATED HYDROXYTOLUENE]
Brain [1]; [5]
  IC50: 1.2 µM

## COc1c(C(C)C)cc2c(c1O)C[C@]13CCC[C@](C)(C(=O)O1)[C@@H]3CC2
Brain [1]; [5]
  IC50: 40.9 µM
[2]
  IC50: Not Active

## CC[C@H]1CN2CCc3cc(OC)c(OC)cc3[C@@H]2C[C@@H]1C[C@H]1NCCc2cc(OC)c(OC)cc21 [EMETINE]
Giardia intestinalis
  IC50: 0.8 µM

## COC(=O)[C@]12CCC[C@](C)(C=O)[C@@H]1CCc1cc(C(C)C)c(OC)c(O)c12
Brain [1]; [5]
  IC50: 19.2 µM
[2]
  IC50: Not Active
Entamoeba histolytica
  IC50: 48.5 µM
Giardia intestinalis
  IC50: 61.8 µM

## Cc1c(C)c2c(c(C)c1O)CC[C@@](C)(CCC[C@H](C)CCC[C@H](C)CCCC(C)C)O2 [ALPHA-TOCOPHEROL]
[2]; read-out: IC50
  IC50: 31.7 µM

## CC(=O)Oc1c(C(C)C)cc2c(c1OC(C)=O)[C@]13CCC[C@](C)([C@H](OC(C)=O)OC1=O)[C@@H]3CC2
Brain [1]
  IC50: Not Active
[2]
  IC50: Not Active
Entamoeba histolytica
  IC50: 39.5 µM
Giardia intestinalis
  IC50: 47.7 µM
Rattus norvegicus
  ED50: 2.7 µmol/kg

## CC(C)c1cc2c(c(O)c1O)[C@]13CCC[C@](C)([C@H](O)OC1=O)[C@@H]3CC2
Brain [1]; [5]
  IC50: 5.9 µM
Brain [3]
  Ratio IC50: 5
Brain [4]
  Ratio IC50: 4
[2]; read-out: IC50
  IC50: 24.8 µM
Entamoeba histolytica
  IC50: 37.8 µM
Giardia intestinalis
  IC50: 63 µM
Rattus norvegicus
  ED50: 4.1 µmol/kg

## CN(C)C(=O)C(CCN1CCC(O)(c2ccc(Cl)cc2)CC1)(c1ccccc1)c1ccccc1 [LOPERAMIDE HYDROCHLORIDE]
Rattus norvegicus
  ED50: 0.2 µmol/kg

## CC(C)c1cc2c(c(O)c1O)[C@]13CCC[C@](C)(COC1=O)[C@@H]3CC2
Brain [1]; [5]
  IC50: 2.7 µM
Brain [3]
  Ratio IC50: 2
Brain [4]
  Ratio IC50: 2
[2]; read-out: IC50
  IC50: 29.9 µM
Entamoeba histolytica
  IC50: 31.3 µM
Giardia intestinalis
  IC50: 49 µM
Rattus norvegicus
  ED50: 5.5 µmol/kg

## Cc1ncc([N+](=O)[O-])n1CCO [METRONIDAZOLE]
Entamoeba histolytica
  IC50: 0.2 µM
Giardia intestinalis
  IC50: 1.2 µM
